Sampled rows, rich in hits. Any-hit rate of the full collection: about 12%.
Rad51 HR inh: blocks human Rad51 in homologous recombination | Q06609 | hRad51 DNA strand exchange, fluorescence dequenching | inhibition, % at 10 µM | 200,000 tested, 0.085% active | AID 1385;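 active = inhibition above 40% at the single screening dose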;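 note: 0% = DMSO control wells and 100% = blanks with heterologous ssDNA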
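Read-out basis: percent inhibition relative to plate controls and blanks / Assay system: human Rad51 nucleoprotein filaments preassembled on unlabelled ssDNA / Timing: filaments 15 min 37 °C, then compound 30 min / Control set: per-plate controls and blanks / Technique: fluorescence dequenching at 485/520 nm / Compound: 10 µM final, single point / Also added: Fluorescein- and BHQ1-tagged 47-mer duplex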
L major viab: inhibitors of Leishmania major promastigote growth. Leishmania major promastigotes, resazurin fluorescence viability. 200,000 tested, 9% active. inhibition, % at 10 µM;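 note: promastigotes grown with compound for 44 hours at 28 °C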
Wee1 degr inh: human Wee1 degradation inhibition, primary screen | P30291 | HeLa Luc-Wee1K328M stability, luciferase luminescence; 100% = proteasome inhibitor MG132 effect | reporter increase, % at 5 µM | 220,000 tested, 1.2% active;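 active = activation above the mean of all tested compounds plus 3 SD, set per screening run, cut at about 8.8% in these data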;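 note: cells exposed to compound for 20 h before luminescence read; 0% = DMSO alone and 100% = MG132 at 30 µM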
CHOP inhibitor: blocks CHOP induction under ER stress; CHO-K1 CHOP-promoter luciferase, tunicamycin-induced, 15-18 h; inhibition, % at 10 µM; 220,000 tested, 3.8% active; AID 2732;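 active = compounds that reduced the stress-induced luciferase reporter signal by more than about 70% of percent inhibition, limit read from the data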;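 note: 0% = tunicamycin plus vehicle and 100% = wells without tunicamycin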
PKD1 inh: blocks activity of human protein kinase D1; Q15139; PKD1 kinase fluorescence polarization assay; inhibition, % (no concentration beside the values); 200,000 tested, 0.056% active; AID 797
Arbovirus anti: antivirals against arbovirus infection; arbovirus infection cell-based antiviral screen; inhibition, % at 10 µM; 200,000 tested, 0.37% active; AID 1251; in the data active = inhibition above about 30%
CHOP inh conf: confirmation of CHOP induction inhibitors | shares compounds with CHOP inhibitor | 2,100 tested, 45% active | inhibition, % at 10 µM | CHO-CHOP promoter luciferase reporter, tunicamycin-induced, luminescence | AID 504437;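 active = mean of three repeat readings of reporter signal inhibition above a set limit, cut at about 70% in these data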;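 note: 0% = tunicamycin plus vehicle and 100% = wells lacking tunicamycin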
Numbers without * were called inactive. Cut-off read from the data, not from the text of the source, unless noted: active = inhibition above about 50%; inactive = the rest.

Screening CCOC(=O)C1=C(Cc2ccc(F)cc2)C(=O)c2ccccc2C1=O returned Rad51 HR inh -8, L major viab 48, Wee1 degr inh -2, CHOP inhibitor 108*, PKD1 inh 4, Arbovirus anti 3 and CHOP inh conf 37.
`CC(C)C(=O)N1CCC(CN=Cc2c(O)n(C3CCCCC3)c(=O)n(C3CCCCC3)c2=O)CC1` gave Rad51 HR inh 4, L major viab 100*, Wee1 degr inh -3, CHOP inhibitor 104*, PKD1 inh -8, Arbovirus anti -44 and CHOP inh conf 118*.
Screening CCN(CC)CCCNC(=O)c1cc(-c2ccc(O)cc2)on1 returned Rad51 HR inh 3, L major viab -7, Wee1 degr inh -3, CHOP inhibitor 17, PKD1 inh -5 and Arbovirus anti -7.
Screening CCSc1nc(-c2ccccc2)nc(C(Cl)Cl)n1 returned Rad51 HR inh 3, L major viab -4, Wee1 degr inh -1, CHOP inhibitor 106*, PKD1 inh 0, Arbovirus anti -44 and CHOP inh conf 84*.
Screening O=C1C(Cl)=C(N2CCCCCC2)C(=O)N1c1ccccc1 returned Rad51 HR inh -4, L major viab 2, Wee1 degr inh 1, CHOP inhibitor 51, PKD1 inh 0 and Arbovirus anti 12.
`COc1ccc(C(=O)N2CCOC2CNC(=O)C(=O)NCc2ccco2)cc1` (stereo unspecified) gave Rad51 HR inh 32, L major viab -10, Wee1 degr inh 3, CHOP inhibitor 7, PKD1 inh 1 and Arbovirus anti 5.
Cc1ccc(C2=CC(c3ccc(N(C)C)cc3)n3nnnc3N2)cc1 (stereo unspecified) was read as Rad51 HR inh -2, L major viab 2, Wee1 degr inh -3, CHOP inhibitor 100*, PKD1 inh -8, Arbovirus anti 4 and CHOP inh conf 52.
Screening NS(=O)(=O)c1ccc(CCNC(=O)CCCOc2ccccc2)cc1 returned Rad51 HR inh -20, L major viab -8, Wee1 degr inh 4, CHOP inhibitor 11, PKD1 inh -6 and Arbovirus anti -2.
`COC(=O)c1sc(-c2ccc(C(C)(C)C)cc2)cc1NC(=O)c1ccccc1C(=O)O` gave Wee1 degr inh 0, CHOP inhibitor 106* and CHOP inh conf 116*.
For C[C@H](NC(=O)c1[nH]cnc1C(=O)Nc1ccc(CNC(=O)OC(C)(C)C)cc1)C(=O)OC(C)(C)C the results were Rad51 HR inh 5, CHOP inhibitor 98* and CHOP inh conf 78*.
`CCOC(=O)c1cnc2ccc(OC)cc2c1Nc1ccc2c(c1)OCCO2` gave Rad51 HR inh 8, L major viab 27, Wee1 degr inh -1, CHOP inhibitor 26, PKD1 inh 12 and Arbovirus anti 20.
`O=C(c1nnsc1S(=O)c1ccc(Cl)cc1)N1CCOCC1` (stereo unspecified) gave Rad51 HR inh 1, L major viab 100*, Wee1 degr inh 1, CHOP inhibitor 107*, PKD1 inh -6, Arbovirus anti -38 and CHOP inh conf 54.
Screening N/C(=N\c1nc(CSc2nc3ccccc3s2)cc(=O)[nH]1)Nc1ccc(F)cc1 returned Rad51 HR inh 7, Wee1 degr inh -1, CHOP inhibitor 99* and CHOP inh conf 18.
Screening CCc1ccc(/C=C2/Sc3ccccc3N(CC(=O)NCCCOC)C2=O)cc1 returned L major viab -3, Wee1 degr inh 0, CHOP inhibitor 14, PKD1 inh 5 and Arbovirus anti -12.
`COc1ccccc1NS(=O)(=O)c1cc(NC(=O)c2[nH]c(C)c(C(C)=O)c2C)ccc1N1CCOCC1` gave Rad51 HR inh -1, Wee1 degr inh 3 and CHOP inhibitor -12.
`O=C(CCl)N(c1ccc(Cl)cc1)c1c[nH]c2ccccc12` gave Rad51 HR inh -8, L major viab 100*, Wee1 degr inh 3, PKD1 inh 3, Arbovirus anti -23 and CHOP inh conf 119*.
For O=C1C(N2CCOCC2)=C(n2nnc3ccccc32)C(=O)c2ccccc21 the results were Rad51 HR inh -3, L major viab 100*, Wee1 degr inh -2, PKD1 inh 0, Arbovirus anti -40 and CHOP inh conf 95*.
S=c1[nH]nc(C2CCCCC2)n1/N=C/C=C/c1ccccc1 was read as L major viab -4, Wee1 degr inh 0, CHOP inhibitor 105*, PKD1 inh -4, Arbovirus anti 8 and CHOP inh conf 106*.
COc1ccc(OCc2nnc(NC(=O)Nc3ccc(F)cc3)s2)cc1 was read as L major viab -9, Wee1 degr inh -3, CHOP inhibitor 101*, PKD1 inh 0, Arbovirus anti -6 and CHOP inh conf 0.
For CCOC(=O)C1CCN(C(=O)c2ccccc2NC(C)=O)CC1 the results were Rad51 HR inh 0, L major viab -5, Wee1 degr inh 5, CHOP inhibitor -3, PKD1 inh -1 and Arbovirus anti 2.
Cc1nc2ccc(NC(=O)c3cc([N+](=O)[O-])cc([N+](=O)[O-])c3Cl)cc2s1 was read as Rad51 HR inh -1, L major viab -3, Wee1 degr inh -1, CHOP inhibitor 107*, PKD1 inh -3, Arbovirus anti -29 and CHOP inh conf 6.
For Nc1nonc1-c1nc2ccccc2n1Cc1ccc(F)cc1Cl the results were L major viab -5, Wee1 degr inh 0, CHOP inhibitor 100*, PKD1 inh 1, Arbovirus anti -11 and CHOP inh conf -41.
Cc1nc2c(=O)n(C)c(=O)n(C)c2nc1Cl was read as Rad51 HR inh 6, L major viab 100*, Wee1 degr inh 6, CHOP inhibitor 109*, PKD1 inh 5, Arbovirus anti -34 and CHOP inh conf 118*.
For Cc1nc(NCc2ccc3c(c2)OCO3)c2nnn(Cc3ccccc3)c2n1 the results were Rad51 HR inh -3, L major viab -10, Wee1 degr inh -1, CHOP inhibitor 101*, PKD1 inh -8, Arbovirus anti 3 and CHOP inh conf 66.
Cc1ccc(NC(=O)CN(C)C(=O)COc2cccc3cccnc23)cc1 was read as Rad51 HR inh 8, L major viab -4, Wee1 degr inh -1, CHOP inhibitor 14, PKD1 inh 3 and Arbovirus anti -5.
`CCN(CC)Cc1cc2[nH]c3c4ccc(Cl)cc4ncc3c2cc1OC` gave Wee1 degr inh -1 and CHOP inhibitor -68.
